Measured values as given in ChEMBL document CHEMBL1649062, “Integration of lead optimization with crystallography for a membrane-bound ion channel target: discovery of a new class of AMPA receptor positive allosteric modulators” (J Med Chem, 2011).
In brackets after ≈: the same amount, converted by molar mass. Activity calls are given as the source filed them.

What was measured:
Glutamate receptor 2 [1] = target: T1, Glutamate receptor 2 (Homo sapiens, UniProt P42262); experiment: Allosteric modulation of human recombinant GluA2 receptor flip isoform expressed in HEK293 cells assessed as potentiation of glutamate-induced calcium influx by Fluo-4/FLIPR method; assay type: cell-based
T1 sequence (P42262 whole entry, canonical isoform): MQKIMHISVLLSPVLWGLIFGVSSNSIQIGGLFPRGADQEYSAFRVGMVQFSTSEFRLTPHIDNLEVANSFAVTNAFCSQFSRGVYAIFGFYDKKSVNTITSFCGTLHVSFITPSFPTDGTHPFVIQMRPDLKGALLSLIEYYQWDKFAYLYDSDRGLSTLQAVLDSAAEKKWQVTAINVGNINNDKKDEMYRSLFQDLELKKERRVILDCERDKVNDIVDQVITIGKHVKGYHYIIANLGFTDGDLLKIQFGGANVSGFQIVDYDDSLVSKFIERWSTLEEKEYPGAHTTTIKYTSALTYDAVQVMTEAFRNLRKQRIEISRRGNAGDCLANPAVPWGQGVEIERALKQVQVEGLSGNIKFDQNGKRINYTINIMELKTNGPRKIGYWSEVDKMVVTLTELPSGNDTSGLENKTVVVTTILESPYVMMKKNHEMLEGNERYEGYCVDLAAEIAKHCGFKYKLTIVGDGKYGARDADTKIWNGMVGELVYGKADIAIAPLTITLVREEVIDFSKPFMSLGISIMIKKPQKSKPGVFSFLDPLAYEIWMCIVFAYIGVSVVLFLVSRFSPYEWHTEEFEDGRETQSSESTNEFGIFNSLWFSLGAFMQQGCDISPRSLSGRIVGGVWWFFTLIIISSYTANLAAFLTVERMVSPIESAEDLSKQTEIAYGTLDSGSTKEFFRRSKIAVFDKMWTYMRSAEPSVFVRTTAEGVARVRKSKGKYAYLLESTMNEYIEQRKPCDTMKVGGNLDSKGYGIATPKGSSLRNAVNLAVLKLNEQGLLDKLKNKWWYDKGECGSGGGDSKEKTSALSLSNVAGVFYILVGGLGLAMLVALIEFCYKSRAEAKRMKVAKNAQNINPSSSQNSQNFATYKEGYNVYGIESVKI
In short: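 Stable GluA2 flip (unedited) cell line grown in DMEM/F12 with 10% FBS and seeded to confluence 2-3 days before use. Cells washed in HEPES buffer (pH 7.3) and loaded with 2 μM Fluo-4 AM for 60 min at room temperature. On FLIPR, compound was added 5 min before 100 μM glutamate. pEC50 and asymptotic maximum are relative to the maximal response to cyclothiazide, n ≥ 3.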

[2] = Distribution coefficient, log D of the compound; assay type: physicochemical; conditions: octanol/water
[3] = Kinetic solubility of the compound in phosphate buffered saline of pH 7.4; assay type: physicochemical
In short: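 Kinetic solubility: 10 mM DMSO stock, 5 μL diluted to 100 μL with pH 7.4 phosphate-buffered saline, equilibrated 1 h at room temperature, filtered, filtrate quantified by calibrated flow-injection chemiluminescent nitrogen detection.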

[4] = AUC ( 0 to t) in rat at 3 mg/kg, po; assay type: ADME, organism-based, Plasma; design: dose 3 mg/kg, route oral; conditions: plasma
[5] = Plasma protein binding in rat at 3 mg/kg, po; assay type: ADME, organism-based; design: dose 3 mg/kg, route oral; conditions: read-out: PPB (converted)
Brain [6] = experiment: Brain tissue binding in rat at 3 mg/kg, po; assay type: ADME, organism-based; design: dose 3 mg/kg, route oral; conditions: in vivo
[7] = Clearance in Sprague-Dawley rat at 2.5 mg/kg, iv and 3 mg/kg, po; assay type: ADME, organism-based; conditions: in vivo
In short: (§1)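 Male animals, n = 3 per species, given single iv and oral doses. Values are mean and range. Blood clearance is also expressed as % of liver blood flow, taken as (mL/min)/kg: rat 85, dog 31, minipig 30, cynomolgus monkey 44.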

[8] = Clearance in Gottingen minipig at 0.5 mg/kg, iv and 1 mg/kg, po; assay type: ADME, organism-based, Sus scrofa; conditions: pig, in vivo; in short: as §1
[9] = Clearance in cynomolgus monkey at 0.25 mg/kg, iv and 1 mg/kg, po; assay type: ADME, organism-based, Macaca fascicularis; conditions: in vivo; in short: as §1
[10] = Volume of distribution at steady state in Sprague-Dawley rat at 2.5 mg/kg, iv and 3 mg/kg, po; assay type: ADME, organism-based; conditions: in vivo, read-out: Vdss
In short: (§2)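 Male animals, n = 3 per species, given single iv and oral doses: Sprague-Dawley rat 2.5 iv / 3 po mg/kg; beagle dog 0.25 / 0.5; Göttingen minipig 0.5 / 1; cynomolgus monkey 0.25 / 1. Blood sampled; Vss from iv; bioavailability and Vss as mean [range]; Tmax as median [range].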

[11] = Volume of distribution at steady state in Gottingen minipig at 0.5 mg/kg, iv and 1 mg/kg, po; assay type: ADME, organism-based, Sus scrofa; conditions: pig, in vivo, read-out: Vdss; in short: as §2
[12] = Half life in Gottingen minipig at 0.5 mg/kg, iv; assay type: ADME, organism-based, Sus scrofa; design: dose 0.5 mg/kg, route intravenous; conditions: pig, in vivo; in short: as §1
[13] = Oral bioavailability in Gottingen minipig at 1 mg/kg; assay type: ADME, organism-based, Sus scrofa; conditions: pig, in vivo; in short: as §2
[14] = Cmax in Gottingen minipig at 1 mg/kg, po; assay type: ADME, organism-based, Sus scrofa; design: dose 1 mg/kg, route oral; conditions: pig, in vivo
[15] = Tmax in Sprague-Dawley rat at 3 mg/kg, po; assay type: ADME, organism-based; design: dose 3 mg/kg, route oral; conditions: in vivo; in short: as §2
[16] = Tmax in Swiss Beagle dog at 0.5 mg/kg, po; assay type: ADME, organism-based, Canis lupus familiaris; design: dose 0.5 mg/kg, route oral; conditions: in vivo; in short: as §2
[17] = Half life in Swiss Beagle dog at 0.5 mg/kg, po; assay type: ADME, organism-based, Canis lupus familiaris; design: dose 0.5 mg/kg, route oral; conditions: in vivo
[18] = Half life in Gottingen minipig at 1 mg/kg, po; assay type: ADME, organism-based, Sus scrofa; design: dose 1 mg/kg, route oral; conditions: pig, in vivo
Glutamate receptor 2 [19] = target: T1, Glutamate receptor 2; experiment: Allosteric modulation of human recombinant GluA2 receptor flip isoform expressed in HEK293 cells assessed as potentiation of glutamate-induced calcium influx by Fluo-4/FLIPR method relative to cyclothiazide; assay type: cell-based
In short: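 Stable GluA2 flip (unedited) cells seeded to confluence 2-3 days before assay; washed in HEPES buffer (145 NaCl, 5 KCl, 2 CaCl2, 1 MgCl2, 5.5 glucose, pH 7.3), loaded with 2 μM Fluo4-AM 60 min at room temperature. FLIPR dual addition: compound 5 min before 100 μM glutamate; fluorescence rise expressed against maximal cyclothiazide response, fitted pEC50 and Asym max; n ≥ 3.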

[20] = target: Glutamate receptor 2 (Rattus norvegicus) (UniProt P19491); experiment: Allosteric modulation of GluA2 receptor flip isoform in rat hippocampal neuron at 10 nM by whole cell patch-clamp electrophysiology; conditions: Hippocampus
Glutamate receptor 2 (Rattus norvegicus), sequence (P19491 whole entry, canonical isoform): as the sequence (P42262 whole entry, canonical isoform) above, with M191T, T291A, R764G, A852P counted along it
In short: (§3)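 Rat cultured hippocampal neurons; 30 μM AMPA applied for 2 s, with compound co-applied at 10 nM or 10 μM. Read-out is the increase in charge transfer, taken as the area under the current curve.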

[21] = target: Glutamate receptor 2 (Rattus norvegicus) (UniProt P19491); experiment: Allosteric modulation of GluA2 receptor flip isoform in rat hippocampal neuron at 10 uM by whole cell patch-clamp electrophysiology; assay type: tissue-based; conditions: Hippocampus; in short: as §3
Rattus norvegicus [22] = experiment: Neurotoxicity in Lister Hooded rat assessed proconvulsant effect at 30 mg/kg, ip by MEST test; assay type: toxicity, organism-based; design: dose 30 mg/kg, route intraperitoneal; conditions: in vivo
In short: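 Male Lister Hooded rats pretreated with compound, saline vehicle or picrotoxin 30 min before corneal electroshock (CC50 about 60–70 mA, 0.1 ms); tonic and tonic-clonic seizure threshold scored; brain concentrations taken from satellite rats sampled right after testing.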

Brain [23] = experiment: Drug level in Lister Hooded rat assessed per gram of tissue at 0.1 mg/kg, ip; assay type: ADME, organism-based; design: dose 0.1 mg/kg, route intraperitoneal; conditions: in vivo
In short: (§4)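 Male Lister Hooded rats (n = 9-12/group) tested for reversal of a 24 h delay-induced deficit in novel object recognition. Significant doses flagged. Brain concentrations measured in the study animals at the end of the test.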

Brain [24] = experiment: Drug level in Lister Hooded rat assessed per gram of tissue at 0.3 mg/kg, ip; assay type: ADME, organism-based; design: dose 0.3 mg/kg, route intraperitoneal; conditions: in vivo; in short: as §4
Rattus norvegicus [25] = experiment: Hepatic blood flow in Sprague-Dawley rat at 2.5 mg/kg, iv and 3 mg/kg, po; assay type: ADME, organism-based, Liver; conditions: in vivo; in short: as §1
in vivo = conditions: rat, brain and blood, po, 3 mg/kg
Rattus norvegicus [26] = experiment: Cognitive enhancing effect in Lister Hooded rat assessed as reversal of 24 hrs delay-induced cognitive deficit at 0.1 mg/kg, ip by novel object recognition test

Q: Which EC50 (Glutamate receptor 2 [1]) does the source give for O=C(c1ccc(-n2nc(C(F)(F)F)c3c2CCCC3)cc1)N1CCCC1 here?
A: The EC50 was 10 µM.

Q: What about the logD [2] of the same compound?
A: Its logD is 3.

Q: What about the solubility kinetic [3] of the same compound?
A: The solubility kinetic was 133 µg/mL (≈ 366 µM).

Q: What about the AUC(0-t) [4] of the same compound?
A: Its AUC(0-t) is 472 ng·h/mL.

Q: What about the fraction unbound [5] of the same compound?
A: Its fraction unbound is 0.01.

Q: And the “Brain tissue binding (% bound)” value (Brain [6])?
A: The value was 99.4%.

Q: What about the clearance [7] of the same compound?
A: Its clearance is 40 mL/min/kg.

Q: What about the clearance [8] of the same compound?
A: Its clearance is 23 mL/min/kg.

Q: And the clearance [9]?
A: The clearance was 38 mL/min/kg.

Q: What about the Vd [10] of the same compound?
A: The Vd was 4.8 L/kg.

Q: What about the Vd [11] of the same compound?
A: Its Vd is 3.2 L/kg.

Q: And the half-life [12]?
A: Its half-life is 96 min.

Q: And the bioavailability [13]?
A: Its bioavailability is 13%.

Q: And the Cmax [14]?
A: The Cmax was 29 ng/mL.

Q: What about the Tmax [15] of the same compound?
A: The Tmax was 30 min.

Q: What about the Tmax [16] of the same compound?
A: The Tmax was 36 min.

Q: What about the half-life [17] of the same compound?
A: Its half-life is 54 min.

Q: And the half-life [18]?
A: The half-life was 270 min.

Q: What about the Activity (Glutamate receptor 2 [19]) of the same compound?
A: Its Activity is 123%.

Q: What about the Activity [20] of the same compound?
A: The Activity was 37%.

Q: What about the Activity [21] of the same compound?
A: The Activity was 62%.

Q: What about the Activity (Rattus norvegicus [22]) of the same compound?
A: The Activity was “Non-toxic”.

Q: And the Drug uptake (Brain [23])?
A: Its Drug uptake is 9 ng/g.

Q: What about the Drug uptake (Brain [24]) of the same compound?
A: The Drug uptake was 19 ng/g.

Q: What about the QH (Rattus norvegicus [25]) of the same compound?
A: The QH was 47%.

Q: What about the Kp (in vivo) of the same compound?
A: Its Kp is 1.5.

Q: What about the Activity (Rattus norvegicus [26]) of the same compound?
A: The Activity was “Active”.
